What was measured:
Type in all cases: functional
OVCAR-4 = experiment: Growth inhibition of human OVCAR4 cells after 48 hrs by sulforhodamine B assay; details: OVCAR-4, 48 h; for CC50: read-out: pLC50 (the source's name) (converted); for TGI: read-out: pTGI (converted)
Outline: (§1)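 NCI 60-human-tumor-cell-line panel, with compounds tested over a 5-log dose range. Values are taken from dose-response curves as log10 molar concentrations: GI50 is 50% net growth inhibition, TGI is total growth inhibition, and LC50 is 50% net cell death.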

NCI/ADR-RES = experiment: Growth inhibition of human NCI/ADR-RES cells after 48 hrs by sulforhodamine B assay; details: for CC50: read-out: pLC50 (the source's name) (converted); for TGI: read-out: pTGI (converted); outline: as §1
TK-10 = experiment: Growth inhibition of human TK10 cells after 48 hrs by sulforhodamine B assay; details: TK-10, 48 h; for CC50: read-out: pLC50 (the source's name) (converted); for TGI: read-out: pTGI (converted)
Outline: (§2)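 Run in the NCI 60-human-tumour-cell-line panel, tested over a 5-log dose range. Dose–response curves gave three values per cell line, each as a log10 molar concentration: GI50 (50% inhibition of net cell growth), TGI (total inhibition of net growth) and LC50 (50% net cell death). The mean graph midpoint is the arithmetic mean over all lines, with insensitive lines entered at the highest concentration tested.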

Malme-3M = experiment: Growth inhibition of human MALME-3M cells after 48 hrs by sulforhodamine B assay; outline: as §1
NCI-H522 = experiment: Growth inhibition of human NCI-H522 cells after 48 hrs by sulforhodamine B assay; details: NCI-H522, 48 h; for TGI: read-out: pTGI (converted); outline: as §1
UACC-62 = experiment: Growth inhibition of human UACC62 cells after 48 hrs by sulforhodamine B assay; details: UACC-62, 48 h; for CC50: read-out: pLC50 (the source's name) (converted); for TGI: read-out: pTGI (converted); outline: as §2
M14 = experiment: Growth inhibition of human M14 cells after 48 hrs by sulforhodamine B assay; details: M14, 48 h; for CC50: read-out: pLC50 (the source's name) (converted); for TGI: read-out: pTGI (converted); outline: as §1
CAKI-1 = experiment: Growth inhibition of human Caki1 cells after 48 hrs by sulforhodamine B assay; details: CAKI-1, 48 h; for CC50: read-out: pLC50 (the source's name) (converted); for TGI: read-out: pTGI (converted); outline: as §1
A498 = experiment: Growth inhibition of human A498 cells after 48 hrs by sulforhodamine B assay; details: A498, 48 h; outline: as §1
786-0 = experiment: Growth inhibition of human 786-0 cells after 48 hrs by sulforhodamine B assay; details: 786-0, 48 h; for CC50: read-out: pLC50 (the source's name) (converted); for TGI: read-out: pTGI (converted); outline: as §1
K562 = experiment: Growth inhibition of human K562 cells after 48 hrs by sulforhodamine B assay; details: K562, 48 h; for TGI: read-out: pTGI (converted); outline: as §1
HOP-62 = experiment: Growth inhibition of human HOP62 cells after 48 hrs by sulforhodamine B assay; details: HOP-62, 48 h; for TGI: read-out: pTGI (converted); outline: as §1
SF-539 = experiment: Growth inhibition of human SF539 cells after 48 hrs by sulforhodamine B assay; details: SF-539, 48 h; for TGI: read-out: pTGI (converted); outline: as §1
SN12C = experiment: Growth inhibition of human SN12C cells after 48 hrs by sulforhodamine B assay; outline: as §2
SK-OV-3 = experiment: Growth inhibition of human SKOV3 cells after 48 hrs by sulforhodamine B assay; details: SK-OV-3, 48 h; for CC50: read-out: pLC50 (the source's name) (converted); for TGI: read-out: pTGI (converted); outline: as §1
UO-31 = experiment: Growth inhibition of human UO31 cells after 48 hrs by sulforhodamine B assay; details: UO-31, 48 h; for CC50: read-out: pLC50 (the source's name) (converted); for TGI: read-out: pTGI (converted); outline: as §2
T47D = experiment: Growth inhibition of human T47D cells after 48 hrs by sulforhodamine B assay; outline: as §2
KM12 = experiment: Growth inhibition of human KM12 cells after 48 hrs by sulforhodamine B assay; details: KM12, 48 h; for TGI: read-out: pTGI (converted); outline: as §1
NCI-H226 = experiment: Growth inhibition of human NCI-H226 cells after 48 hrs by sulforhodamine B assay; details: NCI-H226, 48 h; for TGI: read-out: pTGI (converted); outline: as §1
NCI-H460 = experiment: Growth inhibition of human NCI-H460 cells after 48 hrs by sulforhodamine B assay; details: NCI-H460, 48 h; for TGI: read-out: pTGI (converted); outline: as §1
EKVX = experiment: Growth inhibition of human EKVX cells after 48 hrs by sulforhodamine B assay; details: for TGI: read-out: pTGI (converted); outline: as §1
HCT-15 = experiment: Growth inhibition of human HCT15 cells after 48 hrs by sulforhodamine B assay; details: HCT-15, 48 h; for TGI: read-out: pTGI (converted); outline: as §1
CCRF-CEM = experiment: Growth inhibition of human CCRF-CEM cells after 48 hrs by sulforhodamine B assay; outline: as §1
OVCAR-3 = experiment: Growth inhibition of human OVCAR-3 cells after 48 hrs by sulforhodamine B assay; details: OVCAR-3, 48 h; for CC50: read-out: pLC50 (the source's name) (converted); for TGI: read-out: pTGI (converted); outline: as §1
MDA-MB-231 = experiment: Growth inhibition of human MDA-MB-231 cells after 48 hrs by sulforhodamine B assay; details: MDA-MB-231, 48 h; for CC50: read-out: pLC50 (the source's name) (converted); for TGI: read-out: pTGI (converted); outline: as §1
HL-60(TB) = experiment: Growth inhibition of human HL-60(TB) cells after 48 hrs by sulforhodamine B assay; details: HL-60, 48 h; for TGI: read-out: pTGI (converted)
Outline: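 Tested only on compounds active in a three-line prescreen, in the NCI 60-human-tumour-cell-line panel over a 5-log dose range. Values come from dose–response curves as log10 molar GI50, the concentration inhibiting 50% net cell growth. Log10 TGI (total growth inhibition) and log10 LC50 (50% net cell death) were derived too. Mean graph midpoints include insensitive lines at the highest concentration tested.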

HOP-92 = experiment: Growth inhibition of human HOP92 cells after 48 hrs by sulforhodamine B assay; details: HOP-92, 48 h; outline: as §1
BT-549 = experiment: Growth inhibition of human BT549 cells after 48 hrs by sulforhodamine B assay; details: BT-549, 48 h; outline: as §1
HT-29 = experiment: Growth inhibition of human HT-29 cells after 48 hrs by sulforhodamine B assay; details: HT-29, 48 h; outline: as §1
[1] = read-out: pLC50 (the source's name) (converted)

Nc1cc(N)c2nc(-c3ccccc3)c(Oc3ccc(Cl)c(Cl)c3)nc2c1
GI50 (OVCAR-4): 33.1 µM
CC50 (OVCAR-4): > 100 µM
TGI (OVCAR-4): > 100 µM
GI50 (NCI/ADR-RES): 11.7 µM
CC50 (NCI/ADR-RES): > 100 µM
TGI (NCI/ADR-RES): 36.3 µM
GI50 (TK-10): 24.5 µM
CC50 (TK-10): > 100 µM
TGI (TK-10): 63.1 µM
GI50 (Malme-3M): 15.8 µM
CC50 (Malme-3M; [1]): 89.1 µM
TGI (Malme-3M; read-out: pTGI (converted)): 37.2 µM
GI50 (NCI-H522): 8.32 µM
LC50 (NCI-H522): > 100 µM
TGI (NCI-H522): 33.9 µM
GI50 (UACC-62): 16.2 µM
CC50 (UACC-62): > 100 µM
TGI (UACC-62): 47.9 µM
GI50 (M14): 14.1 µM
CC50 (M14): > 100 µM
TGI (M14): 70.8 µM
GI50 (CAKI-1): 15.8 µM
CC50 (CAKI-1): > 100 µM
TGI (CAKI-1): > 100 µM
GI50 (A498): 91.2 µM
CC50 (A498; [1]): > 100 µM
TGI (A498; read-out: pTGI (converted)): > 100 µM
GI50 (786-0): 12.6 µM
CC50 (786-0): > 100 µM
TGI (786-0): 44.7 µM
GI50 (K562): 3.55 µM
LC50 (K562): > 100 µM
TGI (K562): > 100 µM
GI50 (HOP-62): 17 µM
LC50 (HOP-62): 85.1 µM
TGI (HOP-62): 38 µM
GI50 (SF-539): 13.5 µM
LC50 (SF-539): 64.6 µM
TGI (SF-539): 29.5 µM
GI50 (SN12C): 11.5 µM
CC50 (SN12C; [1]): > 100 µM
TGI (SN12C; read-out: pTGI (converted)): > 100 µM
GI50 (SK-OV-3): 24 µM
CC50 (SK-OV-3): > 100 µM
TGI (SK-OV-3): 66.1 µM
GI50 (UO-31): 4.07 µM
CC50 (UO-31): > 100 µM
TGI (UO-31): > 100 µM
GI50 (T47D): 24.5 µM
CC50 (T47D; [1]): > 100 µM
TGI (T47D; read-out: pTGI (converted)): 79.4 µM
GI50 (KM12): 6.31 µM
LC50 (50% net cell kill) (KM12): > 100 µM
TGI (KM12): 39.8 µM
GI50 (NCI-H226): 15.1 µM
LC50 (NCI-H226): > 100 µM
TGI (NCI-H226): 49 µM
GI50 (NCI-H460): 18.2 µM
LC50 (50% net cell kill) (NCI-H460): > 100 µM
TGI (NCI-H460): 70.8 µM
GI50 (EKVX): 2.14 µM
LC50 (50% net cell kill) (EKVX): 41.7 µM
TGI (EKVX): 8.32 µM
GI50 (HCT-15): 20 µM
LC50 (HCT-15): > 100 µM
TGI (HCT-15): > 100 µM
GI50 (CCRF-CEM): 2.95 µM
LC50 (CCRF-CEM): > 100 µM
TGI (CCRF-CEM; read-out: pTGI (converted)): > 100 µM
GI50 (OVCAR-3): 10.7 µM
CC50 (OVCAR-3): 66.1 µM
TGI (OVCAR-3): 26.9 µM
GI50 (MDA-MB-231): 10.2 µM
CC50 (MDA-MB-231): 66.1 µM
TGI (MDA-MB-231): 26.3 µM
GI50 (HL-60(TB)): 5.13 µM
LC50 (HL-60(TB)): > 100 µM
TGI (HL-60(TB)): > 100 µM

Nc1cc(N)c2nc(-c3ccccc3)c(Oc3ccc(F)cc3)nc2c1
GI50 (OVCAR-4): 8.32 µM
CC50 (OVCAR-4): > 100 µM
TGI (OVCAR-4): 35.5 µM
GI50 (NCI/ADR-RES): 18.2 µM
CC50 (NCI/ADR-RES): 70.8 µM
TGI (NCI/ADR-RES): 36.3 µM
GI50 (HOP-92): 12.3 µM
LC50 (50% net cell death) (HOP-92): 72.4 µM
TGI (HOP-92; read-out: pTGI (converted)): 29.5 µM
GI50 (TK-10): 16.6 µM
CC50 (TK-10): 64.6 µM
TGI (TK-10): 32.4 µM
GI50 (NCI-H522): 64.6 µM
LC50 (NCI-H522): > 100 µM
TGI (NCI-H522): > 100 µM
GI50 (UACC-62): 15.8 µM
CC50 (UACC-62): 69.2 µM
TGI (UACC-62): 33.1 µM
GI50 (M14): 17 µM
CC50 (M14): > 100 µM
TGI (M14): 44.7 µM
GI50 (CAKI-1): 11.2 µM
CC50 (CAKI-1): 53.7 µM
TGI (CAKI-1): 24.5 µM
GI50 (786-0): 15.5 µM
CC50 (786-0): 75.9 µM
TGI (786-0): 34.7 µM
GI50 (K562): 11 µM
LC50 (K562): > 100 µM
TGI (K562): > 100 µM
GI50 (HOP-62): 21.4 µM
LC50 (HOP-62): > 100 µM
TGI (HOP-62): 49 µM
GI50 (SF-539): 18.2 µM
LC50 (SF-539): 70.8 µM
TGI (SF-539): 35.5 µM
GI50 (BT-549): 15.1 µM
CC50 (BT-549; [1]): 81.3 µM
TGI (BT-549; read-out: pTGI (converted)): 34.7 µM
GI50 (SK-OV-3): 20.9 µM
CC50 (SK-OV-3): 83.2 µM
TGI (SK-OV-3): 41.7 µM
GI50 (UO-31): 13.5 µM
CC50 (UO-31): > 100 µM
TGI (UO-31): 45.7 µM
GI50 (KM12): 14.5 µM
LC50 (50% net cell kill) (KM12): > 100 µM
TGI (KM12): 40.7 µM
GI50 (HT-29): 22.9 µM
LC50 (HT-29): > 100 µM
TGI (HT-29; read-out: pTGI (converted)): 51.3 µM
GI50 (NCI-H226): 20.4 µM
LC50 (NCI-H226): > 100 µM
TGI (NCI-H226): 49 µM
GI50 (NCI-H460): 39.8 µM
LC50 (50% net cell kill) (NCI-H460): > 100 µM
TGI (NCI-H460): > 100 µM
GI50 (EKVX): 14.8 µM
LC50 (50% net cell kill) (EKVX): 77.6 µM
TGI (EKVX): 33.9 µM
GI50 (HCT-15): 36.3 µM
LC50 (HCT-15): > 100 µM
TGI (HCT-15): > 100 µM
GI50 (OVCAR-3): 15.5 µM
CC50 (OVCAR-3): > 100 µM
TGI (OVCAR-3): 41.7 µM
GI50 (MDA-MB-231): 3.89 µM
CC50 (MDA-MB-231): > 100 µM
TGI (MDA-MB-231): 28.8 µM
GI50 (HL-60(TB)): 18.6 µM
LC50 (HL-60(TB)): > 100 µM
TGI (HL-60(TB)): 64.6 µM

Source: ChEMBL document CHEMBL1137710, “Synthesis and in vitro antitumor activity of new quinoxaline derivatives” (2009)
